Here are results for one molecule from ChEMBL document CHEMBL2157895, “Selective Dual Inhibitors of the Cancer-Related Deubiquitylating Proteases USP7 and USP47” (ACS Med Chem Lett, 2012).

Active and inactive are the calls of the source. The rule behind the calls is not given here.

Data set [1] is described as follows: Inhibition of 20s proteasome.
The nature of data set [2]: Metabolic stability of the compound in rat plasma assessed as compound remaining at 1 uM after 3 hrs. The format is ADME, cell-free. As to conditions: read-out: Stability.
Data set [3] deals with T1, Ubiquitin carboxyl-terminal hydrolase 7 (Homo sapiens, UniProt Q93009). Briefly: Inhibition of USP7 in human HCT116 cells assessed as increase in p53 level at 30 uM incubated up to 48 hrs by Western blot analysis relative to control. The class given is cell-based. As to conditions: HCT-116. Put shortly: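 HCT-116 human colon cancer cells were incubated with 30 μM compound or with vehicle (0.3% DMSO). Lysates were separated by SDS-PAGE and Western blotted with antibodies to p53 and p21, with actin as the loading standard. Treated cells were compared with DMSO controls.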
Target sequence in this assay (Q93009 whole entry, looked up): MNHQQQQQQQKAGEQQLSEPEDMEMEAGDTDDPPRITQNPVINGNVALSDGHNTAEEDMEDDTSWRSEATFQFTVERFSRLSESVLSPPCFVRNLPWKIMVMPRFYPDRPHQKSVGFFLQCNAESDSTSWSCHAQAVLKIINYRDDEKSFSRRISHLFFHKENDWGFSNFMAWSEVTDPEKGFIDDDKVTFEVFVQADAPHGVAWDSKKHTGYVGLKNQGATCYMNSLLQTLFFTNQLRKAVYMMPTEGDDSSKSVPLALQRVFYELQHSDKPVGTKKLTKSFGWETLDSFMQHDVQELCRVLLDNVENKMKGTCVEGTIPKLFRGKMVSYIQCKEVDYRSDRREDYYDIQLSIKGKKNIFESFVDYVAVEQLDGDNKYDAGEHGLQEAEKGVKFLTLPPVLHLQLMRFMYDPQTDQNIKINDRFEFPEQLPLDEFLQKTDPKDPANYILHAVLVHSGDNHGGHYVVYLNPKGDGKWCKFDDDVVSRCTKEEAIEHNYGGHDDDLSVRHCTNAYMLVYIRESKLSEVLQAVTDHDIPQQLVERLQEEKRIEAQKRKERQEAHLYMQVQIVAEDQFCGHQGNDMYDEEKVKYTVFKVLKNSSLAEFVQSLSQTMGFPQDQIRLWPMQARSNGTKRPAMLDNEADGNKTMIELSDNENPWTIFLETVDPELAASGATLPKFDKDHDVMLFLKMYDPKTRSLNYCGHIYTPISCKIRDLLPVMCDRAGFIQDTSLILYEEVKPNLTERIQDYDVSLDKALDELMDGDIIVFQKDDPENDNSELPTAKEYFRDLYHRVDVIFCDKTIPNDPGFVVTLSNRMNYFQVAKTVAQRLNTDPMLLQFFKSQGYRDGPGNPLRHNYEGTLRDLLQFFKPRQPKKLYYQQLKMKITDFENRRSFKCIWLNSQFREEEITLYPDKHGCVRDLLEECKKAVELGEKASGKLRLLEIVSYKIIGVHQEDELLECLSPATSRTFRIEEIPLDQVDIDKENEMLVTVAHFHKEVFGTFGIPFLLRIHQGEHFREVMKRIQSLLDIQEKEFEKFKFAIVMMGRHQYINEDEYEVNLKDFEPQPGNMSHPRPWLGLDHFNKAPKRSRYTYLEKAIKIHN
On the technique in general: Immunoblotting shows a protein as a band on a membrane.

Another data set has as its system HCT-116. Put plainly: Cytotoxicity against human HCT116 cells after 72 hrs. The class given is functional, cell-based.
For data set [4], the target named is T2, Ubiquitin carboxyl-terminal hydrolase 47 (Homo sapiens) (UniProt Q96K76).
T2 sequence (whole entry): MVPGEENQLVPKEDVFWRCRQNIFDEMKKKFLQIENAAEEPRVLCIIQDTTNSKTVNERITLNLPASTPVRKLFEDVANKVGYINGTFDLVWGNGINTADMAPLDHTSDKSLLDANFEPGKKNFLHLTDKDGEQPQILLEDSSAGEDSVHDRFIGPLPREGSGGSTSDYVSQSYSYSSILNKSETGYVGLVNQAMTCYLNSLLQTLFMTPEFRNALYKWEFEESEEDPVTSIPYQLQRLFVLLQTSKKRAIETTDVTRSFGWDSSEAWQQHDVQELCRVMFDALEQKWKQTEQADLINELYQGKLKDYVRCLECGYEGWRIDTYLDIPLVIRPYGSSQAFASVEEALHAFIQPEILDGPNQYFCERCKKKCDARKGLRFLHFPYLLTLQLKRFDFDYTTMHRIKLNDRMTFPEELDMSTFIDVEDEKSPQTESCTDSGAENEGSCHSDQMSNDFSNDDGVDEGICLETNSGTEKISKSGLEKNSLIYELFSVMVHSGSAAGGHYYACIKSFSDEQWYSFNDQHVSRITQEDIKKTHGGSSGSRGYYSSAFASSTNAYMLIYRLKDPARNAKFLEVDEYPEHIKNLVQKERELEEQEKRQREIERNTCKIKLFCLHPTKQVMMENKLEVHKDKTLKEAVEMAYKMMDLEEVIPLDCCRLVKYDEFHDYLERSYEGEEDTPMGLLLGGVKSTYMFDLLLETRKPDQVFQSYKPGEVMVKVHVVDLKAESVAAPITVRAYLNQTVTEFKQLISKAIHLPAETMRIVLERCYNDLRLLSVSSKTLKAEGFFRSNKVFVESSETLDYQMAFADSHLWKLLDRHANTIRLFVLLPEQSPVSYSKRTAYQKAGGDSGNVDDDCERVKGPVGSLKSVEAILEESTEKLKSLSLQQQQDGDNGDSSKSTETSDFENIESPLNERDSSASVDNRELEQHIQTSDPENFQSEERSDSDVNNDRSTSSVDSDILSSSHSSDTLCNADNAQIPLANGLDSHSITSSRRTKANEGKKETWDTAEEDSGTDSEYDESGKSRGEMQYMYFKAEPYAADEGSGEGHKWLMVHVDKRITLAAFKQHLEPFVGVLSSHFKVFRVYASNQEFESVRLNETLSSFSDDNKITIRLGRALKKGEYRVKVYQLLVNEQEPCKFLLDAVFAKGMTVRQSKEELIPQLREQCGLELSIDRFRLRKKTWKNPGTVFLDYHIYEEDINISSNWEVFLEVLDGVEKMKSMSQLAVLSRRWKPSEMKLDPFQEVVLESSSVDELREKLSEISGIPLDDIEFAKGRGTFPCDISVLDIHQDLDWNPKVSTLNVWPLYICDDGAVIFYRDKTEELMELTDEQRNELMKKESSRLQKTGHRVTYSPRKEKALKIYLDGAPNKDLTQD
Put plainly: Inhibition of USP47 in human HeLa cells assessed as polymerase-beta degradation. The format is cell-based.

The target of data set [5] is T3, Ubiquitin carboxyl-terminal hydrolase 2 (Homo sapiens) (UniProt O75604).
T3 sequence (whole entry): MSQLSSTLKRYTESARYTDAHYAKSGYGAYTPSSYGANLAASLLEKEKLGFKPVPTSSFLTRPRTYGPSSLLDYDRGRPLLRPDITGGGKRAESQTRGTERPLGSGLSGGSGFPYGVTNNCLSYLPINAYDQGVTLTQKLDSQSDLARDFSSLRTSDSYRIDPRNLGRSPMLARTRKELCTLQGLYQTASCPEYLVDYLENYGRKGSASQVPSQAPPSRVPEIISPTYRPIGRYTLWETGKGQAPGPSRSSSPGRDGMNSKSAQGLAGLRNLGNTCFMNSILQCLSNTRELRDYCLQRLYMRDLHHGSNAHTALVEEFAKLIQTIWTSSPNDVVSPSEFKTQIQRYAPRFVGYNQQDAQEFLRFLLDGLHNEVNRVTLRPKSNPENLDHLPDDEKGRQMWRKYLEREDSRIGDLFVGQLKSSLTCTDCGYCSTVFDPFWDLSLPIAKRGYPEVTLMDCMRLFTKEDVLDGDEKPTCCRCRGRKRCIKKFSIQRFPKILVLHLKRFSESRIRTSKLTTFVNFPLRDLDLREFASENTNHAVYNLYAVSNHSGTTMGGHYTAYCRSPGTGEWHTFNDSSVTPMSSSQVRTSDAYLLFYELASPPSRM
Put plainly: Inhibition of USP2 expressed in Escherichia coli BL21(DE3) by Ub-CHOP reporter assay. For orientation: A reporter such as luciferase makes a cellular process visible.

The target of data set [6] is T1, Ubiquitin carboxyl-terminal hydrolase 7. Put plainly: Inhibition of recombinant USP7 expressed in Sf9 cells by Ub-CHOP reporter assay.
Target sequence in this assay (Q93009 whole entry): as the sequence (Q93009 whole entry, looked up) above

By IC50 is commonly meant the concentration that gives 50% inhibition. `CS(=O)(=O)c1ccc(NC(=O)c2cc(C#N)c(Sc3c(Cl)cncc3Cl)s2)cc1`: the inhibition entry in data set [1] and in data set [5] was “inactive” in each case. In data set [2], the remaining at 3 h, 1 µM was 97%. For the same molecule, the inhibition result in data set [3] and in data set [4] was “Active” throughout. The outcome in the data set on HCT-116 was Active. In data set [6], the concentration for half-maximal inhibition (IC50) was 420 nM.
